Ratio Ki and Ki data for 13 compounds are collected here from ChEMBL document CHEMBL1143997, “Further structural optimization of cis-(6-benzhydryl-piperidin-3-yl)-benzylamine and 1,4-diazabicyclo[3.3.1]nonane derivatives by introducing an exocyclic hydroxyl group: interaction with dopamine, serotonin, and norepinephrine transporters” (Bioorg Med Chem, 2008).

A word on the Ki: it is the equilibrium dissociation constant of an inhibitor or competing ligand from its target.

Each structure is given as a SMILES string.

The species entered for assay [1] is Rattus norvegicus. In words: Ratio of Ki for NET to Ki for DAT in rat brain. It counts as tissue-based.
Assay [2] concerns the target Sodium-dependent serotonin transporter (Rattus norvegicus, UniProt P31652). Put plainly: Inhibition of [3H]5HT uptake in SERT in rat cerebral cortex. Type of assay: tissue-based. In short, it runs like this:
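Rat cerebral cortex; [3H]5-HT accumulation measured. Nonspecific uptake defined with 10 uM citalopram. Compounds dissolved in DMSO, final 0.5% DMSO. At least five triplicate concentrations spaced around IC50. Nonlinear fit, with Ki by Cheng-Prusoff. Mean ± SEM of 3–8 independent experiments in triplicate.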

The target in assay [3] is Norepinephrine transporter (Rattus norvegicus, UniProt Q9WTR4). In words: Inhibition of [3H]NE uptake in NET in rat cerebral cortex. Type of assay: tissue-based.
For assay [4], the target named is T1, Sodium-dependent dopamine transporter (Rattus norvegicus, UniProt P23977). Put plainly: Inhibition of [3H]dopamine uptake in DAT in rat striatum. It counts as tissue-based. In short, it runs like this:
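Rat striatal tissue; [3H]DA accumulation measured. Nonspecific uptake defined with 100 uM cocaine. Compounds dissolved in DMSO, final 0.5% DMSO. At least five triplicate concentrations spaced around IC50. Nonlinear curve fit, with Ki from Cheng-Prusoff. Mean ± SEM of 3–8 independent experiments done in triplicate.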

In assay [5] the target is T1, Sodium-dependent dopamine transporter. Put plainly: Displacement of [3H]WIN-from DAT in rat striatum. In short, it runs like this:
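Compounds dissolved in DMSO, diluted in 10% DMSO, final 0.5% DMSO. At least five concentrations in triplicate spaced around IC50. IC50 from nonlinear curve fitting, converted to Ki by Cheng-Prusoff. Mean ± SEM of 3–8 independent experiments.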

Assay [6] deals with Sodium-dependent dopamine transporter (Rattus norvegicus) (UniProt P23977). Put plainly: Ratio of [3H]DA uptake to [3H]WIN-binding to DAT in rat brain. Type of assay: tissue-based.
Assay [7] is filed under the species Rattus norvegicus. Put plainly: Ratio of Ki for SERT to Ki for DAT in rat brain. It counts as tissue-based.

Sodium-dependent dopamine transporter (Rattus norvegicus), sequence (P23977 whole entry): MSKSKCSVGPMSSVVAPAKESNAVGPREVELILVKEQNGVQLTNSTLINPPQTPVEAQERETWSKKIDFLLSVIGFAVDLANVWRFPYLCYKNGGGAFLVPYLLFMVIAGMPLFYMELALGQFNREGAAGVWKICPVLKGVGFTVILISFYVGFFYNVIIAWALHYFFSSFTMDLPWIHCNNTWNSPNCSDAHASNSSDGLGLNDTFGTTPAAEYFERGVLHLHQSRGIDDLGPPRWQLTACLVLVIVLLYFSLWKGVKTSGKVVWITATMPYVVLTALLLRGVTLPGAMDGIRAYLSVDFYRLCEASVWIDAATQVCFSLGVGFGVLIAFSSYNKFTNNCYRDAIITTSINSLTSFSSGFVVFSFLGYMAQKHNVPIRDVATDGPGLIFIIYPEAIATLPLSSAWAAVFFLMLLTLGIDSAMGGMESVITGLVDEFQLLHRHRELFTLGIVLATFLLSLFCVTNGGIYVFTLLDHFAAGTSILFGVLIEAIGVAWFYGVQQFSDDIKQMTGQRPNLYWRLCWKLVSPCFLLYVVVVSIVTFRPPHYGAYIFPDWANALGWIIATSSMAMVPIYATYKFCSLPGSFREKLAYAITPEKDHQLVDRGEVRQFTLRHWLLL
T1 sequence (P23977 whole entry): as above
Norepinephrine transporter, sequence (Q9WTR4 whole entry): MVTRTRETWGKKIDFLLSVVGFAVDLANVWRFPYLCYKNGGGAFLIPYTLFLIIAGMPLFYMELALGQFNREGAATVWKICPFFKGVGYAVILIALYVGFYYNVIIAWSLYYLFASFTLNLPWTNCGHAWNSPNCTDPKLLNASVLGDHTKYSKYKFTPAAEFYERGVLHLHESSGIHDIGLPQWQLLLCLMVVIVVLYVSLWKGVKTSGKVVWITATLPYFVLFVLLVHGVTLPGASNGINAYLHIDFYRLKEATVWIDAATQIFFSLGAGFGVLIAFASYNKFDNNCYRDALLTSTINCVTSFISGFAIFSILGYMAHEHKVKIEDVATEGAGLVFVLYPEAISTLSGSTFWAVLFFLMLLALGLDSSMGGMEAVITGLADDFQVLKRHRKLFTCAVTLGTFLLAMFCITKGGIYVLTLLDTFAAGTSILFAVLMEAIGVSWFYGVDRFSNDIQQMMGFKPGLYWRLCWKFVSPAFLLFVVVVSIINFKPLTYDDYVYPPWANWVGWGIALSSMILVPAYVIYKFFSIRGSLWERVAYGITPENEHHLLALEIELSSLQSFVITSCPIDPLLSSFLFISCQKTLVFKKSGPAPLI
Sodium-dependent serotonin transporter, sequence (P31652 whole entry): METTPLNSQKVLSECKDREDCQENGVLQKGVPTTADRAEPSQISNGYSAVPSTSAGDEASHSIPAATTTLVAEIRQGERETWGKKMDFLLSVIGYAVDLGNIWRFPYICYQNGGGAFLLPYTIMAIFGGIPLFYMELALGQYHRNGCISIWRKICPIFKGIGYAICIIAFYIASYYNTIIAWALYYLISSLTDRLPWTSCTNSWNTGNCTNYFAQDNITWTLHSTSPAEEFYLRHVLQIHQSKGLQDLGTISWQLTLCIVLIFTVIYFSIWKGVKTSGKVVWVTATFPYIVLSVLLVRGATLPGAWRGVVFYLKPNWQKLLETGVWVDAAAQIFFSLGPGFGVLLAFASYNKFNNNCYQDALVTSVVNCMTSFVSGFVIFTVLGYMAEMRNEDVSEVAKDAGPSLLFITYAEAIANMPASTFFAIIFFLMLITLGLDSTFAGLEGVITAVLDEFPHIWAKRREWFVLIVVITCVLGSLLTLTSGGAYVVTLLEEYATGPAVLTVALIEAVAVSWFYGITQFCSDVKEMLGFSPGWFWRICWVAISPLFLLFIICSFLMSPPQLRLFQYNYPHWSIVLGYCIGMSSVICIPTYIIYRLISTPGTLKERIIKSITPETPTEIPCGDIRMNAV

`O[C@@H](CN1CCN2C[C@@H]1CC[C@H]2C(c1ccccc1)c1ccccc1)c1ccc(F)cc1`: the Ratio Ki in the assay listed under Rattus norvegicus [1] came to 4.7; in assay [6], 0.46; in the assay listed under Rattus norvegicus [7], 111. Besides, the Ki in assay [2] is 7410 nM; in assay [3] it was 319 nM; in assay [4], 66.5 nM; in assay [5], 142 nM.
Consider `O[C@H](CN[C@H]1CC[C@@H](C(c2ccccc2)c2ccccc2)NC1)Cc1ccccc1`, for which the Ratio Ki in the assay listed under Rattus norvegicus [1] is 9.1; in assay [6] it was 0.87; in the assay filed under Rattus norvegicus [7], 103. The inhibition constant (Ki) in assay [2] was determined as 2600 nM; in assay [3], 231 nM; in assay [5], 28.9 nM.
For the compound `N#Cc1ccc(CN[C@H]2CC[C@@H](C(c3ccccc3)c3ccccc3)NC2)cc1`, the Ki in assay [4] came out at 9.1 nM; in assay [5], 11.3 nM.
`O[C@H](CCN1CCN2C[C@@H]1CC[C@H]2C(c1ccccc1)c1ccccc1)c1ccc(F)cc1`: the results for the Ratio Ki (in the assay filed under Rattus norvegicus [1]; in assay [6]; in the assay filed under Rattus norvegicus [7]) were 9.2, 2.1 and 284, respectively. Further, the inhibition constant (Ki) in assay [2] is 11900 nM; in assay [3], 388 nM; in assay [4] it was 41.8 nM; in assay [5] it was 19.9 nM.
In the case of `O[C@@H](CN1CCN2C[C@@H]1CC[C@H]2C(c1ccccc1)c1ccccc1)c1ccccc1`, the Ratio Ki in the assay filed under Rattus norvegicus [1] came out at 4.6; in assay [6], 0.89; in the assay filed under Rattus norvegicus [7] it was 63.2. Also, the Ki came to 12900 nM in assay [2], 954 nM in assay [3], 204 nM in assay [4] and 228 nM in assay [5].
As for `O[C@H](Cc1ccccc1)CN1CCN2C[C@@H]1CC[C@H]2C(c1ccccc1)c1ccccc1`, the Ratio Ki in the assay listed under Rattus norvegicus [1] came to 8.8; in assay [6], 0.56; in the assay listed under Rattus norvegicus [7], 135. Moreover, the Ki in assay [2] is 11200 nM; in assay [3], 730 nM; in assay [4] it was 82.9 nM; in assay [5], 148 nM.
Turning to `O[C@H](CN1CCN2C[C@@H]1CC[C@H]2C(c1ccccc1)c1ccccc1)c1ccc(F)cc1`, the figures for the Ratio Ki (in the assay listed under Rattus norvegicus [1]; in assay [6]; in the assay listed under Rattus norvegicus [7]) were 4.5, 0.24 and 45.9, respectively. In addition, the Ki in assay [2] was 7340 nM; in assay [3], 728 nM; in assay [4], 160 nM; in assay [5] it was 649 nM.
Take `O[C@@H](CCN1CCN2C[C@@H]1CC[C@H]2C(c1ccccc1)c1ccccc1)c1ccc(F)cc1`: the Ratio Ki in the assay listed under Rattus norvegicus [1] is 48.4; in assay [6], 0.63; in the assay listed under Rattus norvegicus [7], 172. The Ki amounted to 1480 nM in assay [2], 418 nM in assay [3], 8.63 nM in assay [4] and 13.5 nM in assay [5].
Regarding `O[C@H](CN1CCN2C[C@@H]1CC[C@H]2C(c1ccccc1)c1ccccc1)c1ccccc1`, the Ratio Ki amounted to 6.5 in the assay listed under Rattus norvegicus [1], 0.25 in assay [6] and 35.7 in the assay listed under Rattus norvegicus [7]. Also, the Ki in assay [2] stood at 9510 nM; in assay [3] it was 1730 nM; in assay [4] it was 266 nM; in assay [5], 1040 nM.
`COc1ccc(CN2CCN3C[C@@H]2CC[C@H]3C(c2ccccc2)c2ccccc2)cc1`: the figures for the Ki in assay [4] and in assay [5] were 18.4 nM and 22.5 nM, respectively.
Regarding `O[C@@H](CN[C@H]1CC[C@@H](C(c2ccccc2)c2ccccc2)NC1)Cc1ccccc1`, the Ki in assay [2] was 1390 nM; in assay [3] it was 170 nM; in assay [4], 10.6 nM. In addition, the Ratio Ki in assay [6] amounted to 0.78.
Regarding `O[C@@H](Cc1ccccc1)CN1CCN2C[C@@H]1CC[C@H]2C(c1ccccc1)c1ccccc1`, the Ratio Ki in the assay filed under Rattus norvegicus [1] was found to be 15.4; in assay [6], 0.35; in the assay filed under Rattus norvegicus [7], 615. The Ki in assay [2] was found to be 10300 nM; in assay [3], 259 nM; in assay [4], 16.8 nM; in assay [5], 47 nM.
For the compound `O[C@@H](CN[C@H]1CC[C@@H](C(c2ccccc2)c2ccccc2)NC1)c1ccc(F)cc1`, the Ratio Ki in the assay listed under Rattus norvegicus [1] is 6; in the assay listed under Rattus norvegicus [7] it was 12.2. Besides, the Ki in assay [2] worked out at 2900 nM; in assay [3], 1440 nM.
